Converted amounts (≈) assume the structure as drawn.
How the values were obtained:
[1] = (§1) Metabolic stability in rat liver microsomes assessed as half life by LC-MS/MS analysis in presence of NADPH
[2] = Cytotoxicity against human Huh7.5.1 cells assessed as ATP level by luminescence analysis; settings: huh-7
Liver microsome [3] = assay: as §1
Hepatitis C virus [4] = assay: Antiviral activity against HCV genotype 1b pseudoparticle infected in human Huh7.5.1 cells assessed as inhibition of virus entry at 10 uM after 4 hrs by luciferase reporter gene assay; type: functional, Hepacivirus hominis; settings: Huh-7, 4 h
Hepatitis C virus [5] = assay: Antiviral activity against HCV genotype 2a assessed as inhibition of RNA replication at 10 uM by cell-based replicon assay; type: functional, Hepacivirus hominis
Procedure, shortened: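 GT 2a subgenomic replicon cells were plated at 10^4/well and incubated overnight. They were then treated with compound (10 μM, or 3.2 or 1 μM for some compounds) for 48 h. Luciferase activity was read and expressed as % of DMSO.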

[6] = test system: Vesicular stomatitis virus; assay: Antiviral activity against Vesicular stomatitis virus G pseudoparticle infected in human Huh7.5.1 cells at 10 uM after 4 hrs by luciferase reporter gene assay; type: functional; settings: Huh-7, 4 h
Hepatitis C virus [7] = assay: microbe, parasite or virus in culture; type: functional, Hepacivirus hominis; settings: Huh-7, 48 h
Murine leukemia virus [8] = assay: Antiviral activity against Murine leukemia virus pseudoparticle infected in human Huh7.5.1 cells at 10 uM after 4 hrs by luciferase reporter gene assay; type: functional; settings: Huh-7, 4 h
Liver microsome [9] = assay: (§2) Metabolic stability in human liver microsomes assessed as half life by LC-MS/MS analysis in presence of NADPH
[10] = Solubility of compound in phosphate buffer at pH 7.4
Liver = assay: (§3) Half life of compound in CD-1 mouse liver at 10 mg/kg, ip by UPLC-MS/MS analysis; type: ADME, organism-based; settings: mouse, in vivo
Procedure, shortened: (§4)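 Male CD-1 mice (~35 g) got a single i.p. dose of 10 mg/kg, prepared fresh at 2 mg/mL in 10% PEG300 / 90% of 30% HP-β-CD in water. Drug was measured by UPLC-MS/MS. Parameters came from noncompartmental analysis, with AUC by the linear trapezoidal method and liver/plasma ratios taken.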

Hepatitis C virus [11] = assay: Antiviral activity against HCV genotype 1a pseudoparticle infected in human Huh7.5.1 cells assessed as inhibition of virus entry at 10 uM after 4 hrs by luciferase reporter gene assay; type: functional, Hepacivirus hominis; settings: subtype 1a, Huh-7, 4 h
histamine H1 receptor = histamine H1 receptor (Homo sapiens, UniProt P35367); assay: in vitro; settings: PathHunter cells
[12] = Metabolic stability in mouse liver microsomes assessed as half life by LC-MS/MS analysis in presence of NADPH
Mus musculus = assay: Hepatotoxicity in CD-1 mouse serum assessed as ALT level at 10 mg/kg, ip by UPLC-MS/MS analysis; type: toxicity, organism-based; settings: in vivo
Procedure, shortened: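 ALT was measured in serum from the mouse PK study: male CD-1 mice, single 10 mg/kg i.p. dose in 10% PEG300 / 90% of 30% HP-β-CD, samples from 0.083 to 24 h. A vehicle-only dosing group served as control. Individual mice were plotted, with mean ± SEM.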

[13] = AUCinfinity in CD-1 mouse plasma at 50 mg/kg, ip after 24 hrs by UPLC-MS/MS analysis; type: ADME, organism-based; design: dose 50 mg/kg, route intraperitoneal, time infinity
[14] = AUClast in CD-1 mouse liver at 50 mg/kg, ip after 24 hrs by UPLC-MS/MS analysis; type: ADME, organism-based; design: dose 50 mg/kg, time < 24 hr, route intraperitoneal
Hepatitis C virus [15] = assay: microbe, parasite or virus in culture; type: functional, organism-based, Hepacivirus hominis; settings: JFH-1, Huh-7.5.1, 48 h
HepG2 = assay: Cytotoxicity against human HepG2 cells assessed as ATP level by luminescence analysis
[16] = Cmax in CD-1 mouse liver at 50 mg/kg, ip after 24 hrs by UPLC-MS/MS analysis; type: ADME, organism-based; design: dose 50 mg/kg, route intraperitoneal
Hepatocyte = settings: human, hepatocytes
Influenza A virus = assay: microbe, parasite or virus in culture; settings: H1N1
SARS-CoV = assay: microbe, parasite or virus in culture; settings: Severe acute respiratory syndrome-related coronavirus
Tacaribe virus = assay: microbe, parasite or virus in culture; settings: Mammarenavirus tacaribeense
Hepatitis B virus = assay: microbe, parasite or virus in culture
Vaccinia virus = assay: microbe, parasite or virus in culture; settings: Orthopoxvirus vaccinia
Human betaherpesvirus 5 = assay: microbe, parasite or virus in culture
[17] = test system: Respiratory syncytial virus; assay: microbe, parasite or virus in culture; settings: human respiratory syncytial virus
Human alphaherpesvirus 1 = assay: microbe, parasite or virus in culture
Dengue virus = assay: microbe, parasite or virus in culture
Rift Valley fever virus = assay: microbe, parasite or virus in culture
Poliovirus 3 = assay: microbe, parasite or virus in culture; settings: Enterovirus C
[18] = test system: Venezuelan equine encephalitis virus; assay: microbe, parasite or virus in culture
Hepatitis C virus [19] = assay: microbe, parasite or virus in culture
[20] = as §2
Hepatitis C virus [21] = assay: Antiviral activity against HCV genotype 1a pseudoparticle infected in human Huh7.5.1 cells assessed as inhibition of virus entry at 3.2 uM after 4 hrs by luciferase reporter gene assay; type: functional, Hepacivirus hominis; settings: subtype 1a, Huh-7, 4 h
Procedure, shortened: (§5)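 Huh7.5.1 cells seeded at 10^4 cells/well, cultured overnight, then infected for 4 h with pseudoparticles (HCVpp GT 1a or 1b, MLVpp, VSV-Gpp) while compound was present. Cells were washed and cultured 48 h, then a luciferase read-out was taken. Values are expressed as % of DMSO control. Cyclosporin A 10 μM and bafilomycin A1 10 nM were run in parallel.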

Hepatitis C virus [22] = assay: Antiviral activity against single rounded infectious HCV infected in human Huh7.5.1 cells assessed as viral level at 3.2 uM after 48 hrs by luciferase reporter gene assay; type: functional, Hepacivirus hominis; settings: Huh-7, 48 h
Procedure, shortened: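 Huh7.5.1 cells (10^4 cells/well, overnight) were infected with single-round infectious HCV (HCVsc) in the presence of compound. Viral level was measured by luciferase after 48 h and expressed as % of DMSO control. The assay reports inhibition of early stages before assembly.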

[23] = test system: Vesicular stomatitis virus; assay: Antiviral activity against Vesicular stomatitis virus G pseudoparticle infected in human Huh7.5.1 cells at 3.2 uM after 4 hrs by luciferase reporter gene assay; type: functional; settings: Huh-7, 4 h; procedure, shortened: as §5
[24] = Selectivity index, ratio of CC50 for human Huh7.5.1 cells infected with HCV JFH-1 virus to EC50 for HCV JFH-1 virus
Murine leukemia virus [25] = assay: Antiviral activity against Murine leukemia virus pseudoparticle infected in human Huh7.5.1 cells at 3.2 uM after 4 hrs by luciferase reporter gene assay; type: functional; settings: Huh-7, 4 h; procedure, shortened: as §5
Hepatitis C virus [26] = assay: Antiviral activity against HCV genotype 2a assessed as inhibition of RNA replication at 3.2 uM by cell-based replicon assay; type: functional, Hepacivirus hominis
Procedure, shortened: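 GT 2a subgenomic HCV replicon cells were seeded at 10^4 cells/well and incubated overnight. They were then exposed to compound for 48 h, and replication was read by luciferase activity. Results are given as % of DMSO control.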

[27] = Cmax in CD-1 mouse liver at 10 mg/kg, ip after 24 hrs by UPLC-MS/MS analysis; type: ADME, organism-based; design: dose 10 mg/kg, route intraperitoneal; procedure, shortened: as §4
[28] = as §3; type: ADME, organism-based; settings: CD-1, mouse, liver; procedure, shortened: as §4
Hepatitis C virus [29] = assay: Antiviral activity against HCV genotype 1b pseudoparticle infected in human Huh7.5.1 cells assessed as inhibition of virus entry at 3.2 uM after 4 hrs by luciferase reporter gene assay; type: functional, Hepacivirus hominis; settings: Huh-7, 4 h; procedure, shortened: as §5

Sequence of histamine H1 receptor (P35367 whole entry): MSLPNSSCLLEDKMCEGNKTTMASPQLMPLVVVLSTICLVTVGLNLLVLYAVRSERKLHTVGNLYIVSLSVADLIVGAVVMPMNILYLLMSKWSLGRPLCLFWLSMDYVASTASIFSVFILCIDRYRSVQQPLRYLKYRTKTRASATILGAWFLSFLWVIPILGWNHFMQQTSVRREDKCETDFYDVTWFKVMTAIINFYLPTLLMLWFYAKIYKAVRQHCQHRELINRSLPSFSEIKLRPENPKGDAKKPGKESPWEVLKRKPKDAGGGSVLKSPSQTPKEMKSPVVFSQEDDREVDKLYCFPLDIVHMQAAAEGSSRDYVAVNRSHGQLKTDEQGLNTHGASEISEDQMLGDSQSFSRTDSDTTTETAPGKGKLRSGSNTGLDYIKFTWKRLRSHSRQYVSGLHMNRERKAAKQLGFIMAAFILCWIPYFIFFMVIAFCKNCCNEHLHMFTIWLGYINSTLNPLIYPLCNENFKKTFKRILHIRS

Compound	CC50 [2] [µM]	t1/2 (Liver microsome [3]) [min]	inhibition at 10 µM (Hepatitis C virus [4]) [%]	inhibition at 10 µM (Hepatitis C virus [5]) [%]	inhibition at 10 µM [6] [%]	inhibition at 10 µM (Hepatitis C virus [7]) [%]	inhibition at 10 µM (Murine leukemia virus [8]) [%]	t1/2 (Liver microsome [9]) [min]	solubility kinetic [10] [µg/mL]	inhibition at 10 µM (Hepatitis C virus [11]) [%]	inhibition at 2 h, 0.01 µM (histamine H1 receptor) [%]	t1/2 [12] [min]	EC50 (Hepatitis C virus [15]) [nM]	CC50 (HepG2) [µM]	also measured
[2H]C([2H])([2H])CN1CCN([C@H](c2ccccc2)c2ccc(Cl)cc2)CC1	81.5														half-life [1]: 174 min
CN1CCN(C(c2ccc(Cl)cc2)c2ccc(Cl)cc2)CC1		26	91.9	112	119	12.4	116	> 120	> 49	76.2	18.5	91			t1/2 (Liver): 8.5 h; Activity (Mus musculus): 80 U/L
CN1CCN([C@@H](c2ccccc2)c2ccc(Cl)cc2)CC1	33.4		116	101	120	2.1	103		29.3 (≈ 97.4 µM)	107	49.5		240	32.3	AUC(0-inf) [13]: 48.9 µM·h; AUC(0-t) at 24 h [14]: 1310 µM·h; Cmax [16]: 436 µM; CC50 (Hepatocyte): > 31.6 µM
OCCOCCN1CCN(C(c2ccc(Cl)cc2)c2ccc(Cl)cc2)CC1		13.7	80.8	98.8	109	1.8	108	> 30	44.5 (≈ 109 µM)	71.7	23.7	10			
CCN1CCN([C@@H](c2ccccc2)c2ccc(Cl)cc2)CC1	40					2			12.3 (≈ 39.1 µM)		60.7			68.9	EC50 (Influenza A virus): ≥ 1000 nM; EC50 (SARS-CoV): ≥ 1000 nM; EC50 (Tacaribe virus): ≥ 1000 nM; EC50 (Hepatitis B virus): ≥ 1000 nM; EC50 (Vaccinia virus): ≥ 1000 nM; EC50 (Human betaherpesvirus 5): ≥ 1000 nM; EC50 [17]: ≥ 1000 nM; EC50 (Human alphaherpesvirus 1): ≥ 1000 nM; EC50 (Dengue virus): ≥ 1000 nM; EC50 (Rift Valley fever virus): ≥ 1000 nM; EC50 (Poliovirus 3): ≥ 1000 nM; EC50 [18]: ≥ 1000 nM; EC50 (Hepatitis C virus [19]): ≥ 1000 nM
CN1CCN(C(c2ccccc2)c2ccc(Cl)cc2)CC1 (racemic) [CHLORCYCLIZINE]	49.8	4.6	120	102	105	24.9	124	113		92.5	16	36	440		
NCCOCCOCCOCCOCCN1CCN(C(c2ccccc2)c2ccc(Cl)cc2)CC1 (racemic)	12.2	11.7	91.7	63.6	99.8	1.4	117	26.2	46 (≈ 90.9 µM)	95.8	54.1	29.1		12.6	
CCN1CCN(C(c2ccc(Cl)cc2)c2ccc(Cl)cc2)CC1		2.2	108	128	110	10.1	96.5		17.7 (≈ 50.7 µM)	76.6	31.7	12.6		56	half-life [20]: 30 min
Clc1ccc([C@H](c2ccccc2)N2CCNCC2)cc1	9.31								30.3 (≈ 106 µM)		88.1		32		inhibition at 3.2 µM (Hepatitis C virus [21]): 98.8%; inhibition at 3.2 µM (Hepatitis C virus [22]): 28.1%; inhibition at 3.2 µM [23]: 51.9%; selectivity ratio [24]: 333; inhibition at 3.2 µM (Murine leukemia virus [25]): 57.5%; inhibition at 3.2 µM (Hepatitis C virus [26]): 61.6%; Cmax [27]: 216 µM; half-life [28]: 282 min; inhibition at 3.2 µM (Hepatitis C virus [29]): 66.3%; CC50 (Hepatocyte): 9.01 µM
CCN1CCN([C@H](c2ccccc2)c2ccc(Cl)cc2)CC1	37.9														half-life [1]: 132 min

Reference: ChEMBL document CHEMBL3769315 (J Med Chem, 2016)
